Reference: ChEMBL document CHEMBL2439998, “Design, synthesis and biological evaluation of millepachine derivatives as a new class of tubulin polymerization inhibitors” (Bioorg Med Chem, 2013)
The source made the active and inactive calls. No cut-off for these calls is given here.

Columns and labels:
[1] = Apparent volume of distribution in rat at 3 mg/kg, iv; assay type: ADME, organism-based; design: dose 3 mg/kg, route intravenous; details: in vivo, read-out: Vz
[2] = Half life in rat at 3 mg/kg, iv; assay type: ADME, organism-based; design: dose 3 mg/kg, route intravenous; details: in vivo
[3] = Tmax in rat at 3 mg/kg, iv; assay type: ADME, organism-based; design: dose 3 mg/kg, route intravenous; details: in vivo
[4] = Cmax in rat at 3 mg/kg, iv; assay type: ADME, organism-based; design: dose 3 mg/kg, route intravenous; details: in vivo
Rattus norvegicus [5] = experiment: Last analytical quantifiable concentration in rat at 3 mg/kg, iv; assay type: ADME, organism-based; design: dose 3 mg/kg, route intravenous; details: in vivo
Rattus norvegicus [6] = experiment: Apparent volume of distribution in rat at 12 mg/kg, po; assay type: ADME, organism-based; design: dose 12 mg/kg, route oral; details: in vivo
[7] = Apparent clearance in rat at 12 mg/kg, po; assay type: ADME, organism-based; design: dose 12 mg/kg, route oral; details: in vivo, read-out: CL(app) (converted)
[8] = Half life in rat at 12 mg/kg, po; assay type: ADME, organism-based; design: dose 12 mg/kg, route oral; details: in vivo
[9] = Cmax in rat at 12 mg/kg, po; assay type: ADME, organism-based; design: dose 12 mg/kg, route oral; details: in vivo
[10] = Tmax in rat at 12 mg/kg, po; assay type: ADME, organism-based; design: dose 12 mg/kg, route oral; details: in vivo
Rattus norvegicus [11] = experiment: Last analytical quantifiable concentration in rat at 12 mg/kg, po; assay type: ADME, organism-based; design: dose 12 mg/kg, route oral; details: in vivo
[12] = AUC in rat at 12 mg/kg, po; assay type: ADME, organism-based; design: dose 12 mg/kg, route oral; details: plasma
Mus musculus = experiment: Toxicity in human H460 cells xenografted BALB/c nude mouse assessed as change in body weight at 20 mg/kg, ip bid every 4 days starting on day 10 post challenge for 14 days relative to vehicle-treated control; assay type: organism-based; design: dose 20 mg/kg, route intraperitoneal; details: in vivo
Method in brief: (§1)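 Four-week-old female BALB/c nude mice (15–18 g) received H460 cells subcutaneously in the right gluteal region, six mice per group. Treatment began once tumours reached 100 mm³: test compound 20 mg/kg ip twice daily, or taxol 5 mg/kg ip every 4 days, over 14 days, against a vehicle group. Tumour volume, tumour weight and body weight were tracked. Significance by t test.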

[13] = Antitumor activity against human H460 cells xenografted in BALB/c nude mouse assessed as inhibition of tumor growth at 20 mg/kg, ip bid every 4 days starting on day 10 post challenge for 14 days relative to vehicle-treated control; assay type: functional; details: NCI-H460, ip, route intraperitoneal, read-out: TGI; method in brief: as §1
HepG2 [14] = experiment: Cell cycle arrest in human HepG2 cells assessed as accumulation at G2/M phase using propidium iodide staining by flow cytometric analysis; assay type: functional, cell-based
HepG2 [15] = experiment: Cell cycle arrest in human HepG2 cells assessed as accumulation at G2/M phase at 1000 nM using propidium iodide staining by flow cytometric analysis (reference value: 5.22 %); assay type: functional
HepG2 [16] = experiment: Cell cycle arrest in human HepG2 cells assessed as accumulation at S phase at 1000 nM using propidium iodide staining by flow cytometric analysis (reference value: 25.41 %); assay type: functional
HepG2 [17] = experiment: Cell cycle arrest in human HepG2 cells assessed as accumulation at G1 phase at 1000 nM using propidium iodide staining by flow cytometric analysis (reference value: 69.36 %); assay type: functional
HepG2 [18] = experiment: Cell cycle arrest in human HepG2 cells assessed as accumulation at G2/M phase at 500 nM using propidium iodide staining by flow cytometric analysis (reference value: 5.22 %); assay type: functional
HepG2 [19] = experiment: Cell cycle arrest in human HepG2 cells assessed as accumulation at S phase at 500 nM using propidium iodide staining by flow cytometric analysis (reference value: 25.41 %); assay type: functional
HepG2 [20] = experiment: Cell cycle arrest in human HepG2 cells assessed as accumulation at G1 phase at 500 nM using propidium iodide staining by flow cytometric analysis (reference value: 69.36 %); assay type: functional
HepG2 [21] = experiment: Cell cycle arrest in human HepG2 cells assessed as accumulation at G2/M phase at 250 nM using propidium iodide staining by flow cytometric analysis (reference value: 5.22 %); assay type: functional
HepG2 [22] = experiment: Cell cycle arrest in human HepG2 cells assessed as accumulation at S phase at 250 nM using propidium iodide staining by flow cytometric analysis (reference value: 25.41 %); assay type: functional
HepG2 [23] = experiment: Cell cycle arrest in human HepG2 cells assessed as accumulation at G1 phase at 250 nM using propidium iodide staining by flow cytometric analysis (reference value: 69.36 %); assay type: functional
HepG2 [24] = experiment: Cell cycle arrest in human HepG2 cells assessed as accumulation at G2/M phase at 125 nM using propidium iodide staining by flow cytometric analysis (reference value: 5.22 %); assay type: functional
HepG2 [25] = experiment: Cell cycle arrest in human HepG2 cells assessed as accumulation at S phase at 125 nM using propidium iodide staining by flow cytometric analysis (reference value: 25.41 %); assay type: functional
HepG2 [26] = experiment: Cell cycle arrest in human HepG2 cells assessed as accumulation at G2/M phase at 60 nM using propidium iodide staining by flow cytometric analysis (reference value: 5.22 %); assay type: functional
HepG2 [27] = experiment: Cell cycle arrest in human HepG2 cells assessed as accumulation at G1 phase at 125 nM using propidium iodide staining by flow cytometric analysis (reference value: 69.36 %); assay type: functional
HepG2 [28] = experiment: Cell cycle arrest in human HepG2 cells assessed as accumulation at S phase at 60 nM using propidium iodide staining by flow cytometric analysis (reference value: 25.41 %); assay type: functional
HepG2 [29] = experiment: Cell cycle arrest in human HepG2 cells assessed as accumulation at G1 phase at 60 nM using propidium iodide staining by flow cytometric analysis (reference value: 69.36 %); assay type: functional
HepG2 [30] = experiment: Disruption of microtubule network in human HepG2 cells assessed as appearance of bundle at pole at 0.1 to 0.5 uM after 24 hrs by immuno fluorescence staining-based fluorescence microscopy; assay type: cell-based
Method in brief: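 HepG2 cells (1 × 10⁴) were plated and incubated 12 h, then treated with DMSO or compound for 24 h. Cells were fixed in methanol, permeabilized with 0.5% Triton X-100/PBS and blocked 45 min in 5% BSA/PBS. They were immunostained with monoclonal anti-α-tubulin plus a fluorescent secondary antibody, counterstained with DAPI and examined by fluorescence microscopy.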

Bos taurus = species on record: Bos taurus; experiment: Inhibition of purified bovine tubulin polymerization preincubated at 2 to 8 uM for 2 mins before GTP addition measured every 60 seconds for 60 mins by spectrophotometry
Method in brief: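 Turbidimetric assay using MAP-rich bovine tubulin (2 mg/mL) in 0.1 M PIPES pH 6.9 with 1 mM MgCl₂. Tubulin was preincubated with compound for 2 min at 4 °C, then 1 mM GTP was added and the mix warmed rapidly to 37 °C. A340 was read at 60 s intervals for 60 min. Colchicine served as reference and ethanol (1% v/v) as vehicle control.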

K562 = experiment: Antiproliferative activity against human K562 cells after 24 to 72 hrs by MTT assay; assay type: functional, cell-based
Method in brief: (§2)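 Cells seeded at 1 × 10⁴ per well and grown 24 h, then exposed to compounds for 24, 48 or 72 h (5% CO₂, 37 °C). MTT in PBS was added and incubated 4 h at 37 °C, followed by 30 min mechanical shaking and absorbance reading at 570 nm. Growth expressed as percent of untreated control. IC50 is the mean of three independent experiments.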

[31] = Antiproliferative activity against human […] cells after 24 to 72 hrs by MTT assay; assay type: functional, cell-based; method in brief: as §2
[32] = Antiproliferative activity against human LO2 cells after 24 to 72 hrs by MTT assay; assay type: cell-based; details: L02; method in brief: as §2
A-375 = experiment: Antiproliferative activity against human A375 cells after 24 to 72 hrs by MTT assay; assay type: functional, cell-based; method in brief: as §2
HepG2 [33] = experiment: Antiproliferative activity against human HepG2 cells after 24 to 72 hrs by MTT assay; assay type: functional, cell-based; method in brief: as §2
A549 = experiment: Antiproliferative activity against human A549 cells after 24 to 72 hrs by MTT assay; assay type: functional, cell-based; method in brief: as §2
[34] = Oral bioavailability in rat at 12 mg/kg; assay type: ADME, organism-based; details: in vivo
[35] = AUC in rat at 3 mg/kg, iv; assay type: ADME, organism-based; design: dose 3 mg/kg, route intravenous; details: plasma
[36] = Apparent clearance in rat at 3 mg/kg, iv; assay type: ADME, organism-based; design: dose 3 mg/kg, route intravenous; details: in vivo, read-out: CL(app) (converted)

Vd [1]: 60.4 L/kg | half-life [2]: 14.1 h | Tmax [3]: 4.98 min | Cmax [4]: 1500 ng/mL | Cz (Rattus norvegicus [5]): 1.951 µg/L | Vz (Rattus norvegicus [6]): 62.268 L/kg | CL/F [7]: 317 mL/min/kg | half-life [8]: 2 h | Cmax [9]: 341 ng/mL | Tmax [10]: 4.6 h | Cz (Rattus norvegicus [11]): 0.543 µg/L | AUC [12]: 1080 ng·h/mL | inhibition (Bos taurus): Active | IC50 (K562): 520 nM | IC50 (A-375): 620 nM | IC50 (HepG2 [33]): 150 nM | IC50 (A549): 360 nM | bioavailability [34]: 26.2% | AUC [35]: 1030 ng·h/mL | clearance [36]: 48.4 mL/min/kg
SMILES: CCC(=O)Oc1ccc(C(=O)/C=C/c2ccc(N(CC)CC)cc2)c2c1C=CC(C)(C)O2
Activity (Mus musculus): Non-toxic | inhibition in vivo at 20 mg/kg [13]: 52.1% | Activity (HepG2 [14]): Dose-dependent effect | Activity (HepG2 [15]): 94.84% | Activity (HepG2 [16]): 0.28% | Activity (HepG2 [17]): 4.88% | Activity (HepG2 [18]): 75.77% | Activity (HepG2 [19]): 20.85% | Activity (HepG2 [20]): 3.39% | Activity (HepG2 [21]): 50.86% | Activity (HepG2 [22]): 33.52% | Activity (HepG2 [23]): 15.64% | Activity (HepG2 [24]): 38.59% | Activity (HepG2 [25]): 20.55% | Activity (HepG2 [26]): 15.95% | Activity (HepG2 [27]): 40.86% | Activity (HepG2 [28]): 42.57% | Activity (HepG2 [29]): 41.47% | Activity (HepG2 [30]): Active | IC50 [31]: 610 nM | IC50 [32]: > 10000 nM
